Tests used:
Influenza A virus = assay: Antiviral activity against influenza A virus (A/swine/OH/511445/2007(H1N1)) Oh7 infected in MDCK cells assessed as inhibition of viral replication after 4 days by quantitative RT-PCR; type: functional; settings: (A/swine/OH/511445/2007(H1N1)) Oh7, MDCK, 96 h, read-out: ED50 (the source's name)
[1] = Cytotoxicity against MDCK cells after 4 days; type: cell-based, Canis lupus familiaris; settings: dog, read-out: TD50
How it was run: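 MDCK cells exposed to compounds at 0.1–150 μM with trypsin (10 μg/mL) for up to 4 days. Cells were inspected microscopically. TD50 was taken as the dose causing 50% cell death.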

[2] = Therapeutic index, ratio of TD50 for MDCK cells to ED50 for influenza A virus (A/swine/OH/511445/2007(H1N1)) Oh7; type: cell-based; settings: dog, read-out: Ratio TD50/ED50
How it was run: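 MDCK cells infected with swine influenza A/swine/OH/511445/2007 (H1N1, Oh7) and incubated with compound at 0.1–150 μM plus trypsin (10 μg/mL) for up to 4 days. Cytopathic effect was scored, and replication was confirmed by immunofluorescence and Western blot against viral nucleoprotein or whole virus. ED50 is the dose giving 50% virus reduction, and TD50 the dose giving 50% cell death. TI is TD50/ED50.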

**Q.** Which EC50 (Influenza A virus) does the source give for O=C(Oc1c(-c2ccc(O)c(O)c2)oc2cc(O)cc(O)c2c1=O)c1cc(O)c(O)c(O)c1 here?
**A.** 9.1 µM

**Q.** What about the CC50 at 96 h [1] of the same compound?
**A.** 90.2 µM

**Q.** What about the selectivity ratio [2] of the same compound?
**A.** 9.9

**Q.** With O=C(Oc1c(-c2ccc(O)c(O)c2)oc2cc(O)cc(O)c2c1=O)c1cc(O)ccc1O as the compound, how does the EC50 (Influenza A virus) read?
**A.** 19.4 µM

**Q.** What about the CC50 at 96 h [1] of the same compound?
**A.** 45.2 µM

**Q.** What about the selectivity ratio [2] of the same compound?
**A.** 2.3

**Q.** What does the source list for Nc1cc(C(=O)Oc2c(-c3ccc(O)c(O)c3)oc3cc(O)cc(O)c3c2=O)ccc1O?
**A.** EC50 (Influenza A virus): 22.6 µM; CC50 at 96 h [1]: 60.1 µM; selectivity ratio [2]: 2.7

**Q.** Which results are given for Nc1ccc(C(=O)Oc2c(-c3ccc(O)c(O)c3)oc3cc(O)cc(O)c3c2=O)cc1O?
**A.** EC50 (Influenza A virus): 24.1 µM; CC50 at 96 h [1]: 54.8 µM; selectivity ratio [2]: 2.3

**Q.** Which EC50 (Influenza A virus) does the source give for O=C(Oc1cc(-c2oc3cc(O)cc(O)c3c(=O)c2O)ccc1O)c1cc(O)c(O)c(O)c1 here?
**A.** > 50 µM

**Q.** Which EC50 (Influenza A virus) does the source give for NCCCOc1cc(-c2oc3cc(O)cc(O)c3c(=O)c2O)ccc1O here?
**A.** > 50 µM

**Q.** With CCCOc1cc(O)cc2oc(-c3ccc(O)c(O)c3)c(O)c(=O)c12 as the compound, how does the EC50 (Influenza A virus) read?
**A.** > 50 µM

**Q.** Which EC50 (Influenza A virus) does the source give for O=c1c(OCc2ccccc2)c(-c2ccc(OCc3ccccc3)c(OCc3ccccc3)c2)oc2cc(OCc3ccccc3)cc(O)c12 here?
**A.** > 50 µM

**Q.** Which EC50 (Influenza A virus) does the source give for O=C(O[C@@H]1Cc2c(O)cc(O)cc2O[C@@H]1c1cc(O)c(O)c(O)c1)c1cc(O)c(O)c(O)c1 [EPIGALOCATECHIN GALLATE] here?
**A.** 8.3 µM

**Q.** What about the CC50 at 96 h [1] of the same compound?
**A.** 45.5 µM

**Q.** What about the selectivity ratio [2] of the same compound?
**A.** 5.5

**Q.** For O=c1c(O[C@@H]2O[C@H](CO)[C@@H](O)[C@H](O)[C@H]2O)c(-c2ccc(O)c(O)c2)oc2cc(O)cc(O)c12 [ISOQUERCETIN], which EC50 (Influenza A virus) is on record?
**A.** 1.2 µM

**Q.** What about the CC50 at 96 h [1] of the same compound?
**A.** 45.1 µM

**Q.** And the selectivity ratio [2]?
**A.** 37.6

**Q.** What does the source list for O=c1c(O)c(-c2ccc(O)c(O)c2)oc2cc(O)cc(O)c12 [QUERCETIN]?
**A.** EC50 (Influenza A virus): 48.2 µM; CC50 at 96 h [1]: 83.4 µM; selectivity ratio [2]: 1.7

Reference: ChEMBL document CHEMBL1933043
